The values that follow come from ChEMBL document CHEMBL3588801, “Thiosemicarbazones as Aedes aegypti larvicidal” (Eur J Med Chem, 2015).

Data set [1] deals with Aedes aegypti. The experiment in a line: Larvicidal activity against Aedes aegypti L4 stage larvae assessed as induction of larval mortality incubated for 48 hrs. The format is functional. The conditions noted are these: for LC50: Aedes aegypti, 48 h. The procedure, abridged:
(§1)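 Adapted WHO larval test. Compound solubilized with Tween 80 co-solvent in distilled water as stock, then diluted. Fourth-instar A. aegypti larvae, 20 per beaker, in 20 mL test solution; four replicates per concentration, plus a compound-free negative control. Mortality scored after 48 h at 28 ± 2 °C, 70 ± 10 relative humidity (dead = no response to stimulus or failure to surface). LC50 from probit analysis.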

Data set [2] can be described thus: Cytotoxicity against BALB/c mouse splenocytes assessed as reduction in cell viability incubated for 24 hrs by beta-radiation counting based [3H]-thymidine incorporation assay. Also noted: species or system Splenocyte. The method, boiled down: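 BALB/c mouse splenocytes seeded at 6 × 10^5 cells/well in RPMI-1640 with 10% FBS and gentamycin; compound added in DMSO at six concentrations (1, 5, 10, 25, 50, 100) in triplicate; 24 h at 37 °C, 5% CO2; then 3H-thymidine pulse and beta counting. Viability as % incorporation versus solvent-only cells; saponin positive control; highest non-toxic concentration estimated.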

The nature of data set [3]: Lipophilicity log P of the compound. The format is physicochemical. The conditions noted are these: octanol/water. The procedure, abridged:
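Calculated rather than measured, alongside the B3LYP/6-311++G(d,p) dipole moment.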

For data set [4], the target named is T1, Sterol carrier protein 2 (Aedes aegypti) (UniProt Q86PR3).
T1 sequence (whole entry): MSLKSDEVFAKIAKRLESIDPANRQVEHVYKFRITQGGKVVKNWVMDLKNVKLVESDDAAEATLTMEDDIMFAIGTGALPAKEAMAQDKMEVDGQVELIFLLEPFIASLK
The experiment in a line: (§2) Inhibition of NBD-cholesterol binding to recombinant Aedes aegypti SCP-2 protein by fluorescence based assay. The method, boiled down:
(§3)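 Competition assay with purified recombinant AeSCP-2, NBD-cholesterol and compound at increasing concentrations, read as fluorescence intensity. Separate NBD-cholesterol plus compound wells served as background where the compound interfered with fluorescence. Net signal is NBD-cholesterol/SCP-2/compound fluorescence minus that background, plotted as dose-response.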

A further data set addresses T2, Sterol carrier protein 2 (Aedes aegypti, UniProt Q86PR3).
T2 sequence (Q86PR3 whole entry): T1 sequence (whole entry)
The data set is described as §2. The method, boiled down: as §3

Data set [5] deals with Aedes aegypti. Briefly: Larvicidal activity against Aedes aegypti. The format is functional. The method, boiled down:
as §1

Each structure is given as a SMILES string. ≈ marks a conversion by molar mass, not a printed value. Where “and” joins values, the source holds several entries; their conditions need not be identical. Equal values may be shown once.

Turning to `NC(=S)N/N=C/c1ccc(Br)cc1`, in the data set on Aedes aegypti [1], the “log(1/LC50)” value worked out at 3.91; the LC50 was 31.7 µg/mL and 123 µM. Also, in data set [2], the MNTC at 24 h is < 3.87 µM. This compound came in with a logP in data set [3] of 2.87.
Turning to `NC(=S)N/N=C/c1ccc(O)cc1`, the inhibition entry in data set [4] was “Dose-dependent effect”. The EC50 on Sterol carrier protein 2 is 5 µM. Moreover, the MNTC at 24 h in data set [2] worked out at 5.12 µM.
Turning to `NC(=S)N/N=C/COc1cccc(Cl)c1Cl`, in the data set with Aedes aegypti [1], the “log(1/LC50)” value came out at 4.154; the LC50 was 19.5 µg/mL and 70.1 µM. The MNTC at 24 h in data set [2] was 17.9 µM. In addition, in data set [3], the logP came out at 3.3.
Consider `NC(=S)N/N=C/C=C/c1ccccc1`, for which, in the data set with Aedes aegypti [1], the “log(1/LC50)” value is 3.86; the LC50 was 28.4 µg/mL and 138 µM. Further, the MNTC at 24 h in data set [2] is < 4.87 µM.
`NC(=S)N/N=C/COc1ccc(Br)cc1`: in the data set with Aedes aegypti [1], the “log(1/LC50)” value was determined as 4.036; the LC50 was 26.5 µg/mL and 92 µM. Besides, in data set [2], the MNTC at 24 h was > 347 µM. In data set [3], this compound registered a logP of 2.9.
As for `C/C(=N\NC(N)=S)C(C)Oc1ccc(Cl)c(Cl)c1` (stereo not drawn), the LC50 in the data set with Aedes aegypti [1] turned out to be 3.95 µM. For the same compound, in data set [3], the logP was 4.87.
Consider `COc1ccc(OC/C=N/NC(N)=S)cc1`, for which the inhibition result in data set [4] is “Dose-dependent effect”. On Sterol carrier protein 2, the EC50 was 0.6 µM. Also, in the data set on Aedes aegypti [1], the “log(1/LC50)” value is 3.298; the LC50 was 120 µg/mL and 503 µM. In addition, the MNTC at 24 h in data set [2] amounted to 20.9 µM. The compound also gave a logP in data set [3] of 2.09.
As to `NC(=S)N/N=C/c1ccc(Cl)cc1`, in the data set with Aedes aegypti [1], the “log(1/LC50)” value stood at 3.873; the LC50 was 28.8 µg/mL and 135 µM. The MNTC at 24 h in data set [2] was 23.3 µM. The compound further returned a logP in data set [3] of 2.63.
`NC(=S)N/N=C/COc1cccc(Cl)c1`: in the data set with Aedes aegypti [1], the “log(1/LC50)” value was found to be 3.542; the LC50 was 70 µg/mL and 287 µM. Further, in data set [2], the MNTC at 24 h came to 103 µM. The same compound had a logP in data set [3] of 2.65.
In the case of `N/C(S)=N/N=C/c1ccc(Cl)c(Cl)c1`, in the data set on Aedes aegypti [1], the “log(1/LC50)” value stood at 4.157; the LC50 is 17.3 µg/mL and 69.7 µM. Besides, the MNTC at 24 h in data set [2] is 20.2 µM. Also, the logP in data set [3] came to 3.27.
The compound `CCCCC/C=C/C=C/C(=O)NCC(C)C` [PELLITORIN] gave an LC50 in the data set with Aedes aegypti [5] of 0.92 µg/mL (≈ 4.12 µM).
On the same count and under the same terms, the value for `CC(C)CNC(=O)/C=C/C=C/CC/C=C/c1ccc2c(c1)OCO2` [RETROFRACTAMIDE A] was 0.04 µg/mL (≈ 0.122 µM).
In the case of `NC(=S)N/N=C/c1cccc(/C=N/NC(N)=S)c1`, the LC50 in the data set with Aedes aegypti [1] is > 200 µg/mL.
`NC(=S)N/N=C/COc1ccc(Cl)cc1`: in the data set on Aedes aegypti [1], the “log(1/LC50)” value is given as 4.046; the LC50 was 21.9 µg/mL and 89.9 µM. Further, in data set [2], the MNTC at 24 h was found to be 103 µM. Moreover, in data set [3], the logP came to 2.65.
With `NC(=S)N/N=C/COc1ccc(Cl)c(Cl)c1`, in the data set on Aedes aegypti [1], the “log(1/LC50)” value was 4.68; the LC50 was 5.8 µg/mL and 20.9 µM. In addition, the MNTC at 24 h in data set [2] amounted to 89.8 µM. In data set [3], this compound had a logP of 3.3.
In the case of `CC(C)CNC(=O)/C=C/C=C/CCCCCC/C=C/c1ccc2c(c1)OCO2` [GUINEENSINE], in the data set with Aedes aegypti [5], the LC50 is 0.89 µg/mL (≈ 2.32 µM).
As for `NC(=S)N/N=C/c1ccc(F)cc1`, in the data set on Aedes aegypti [1], the “log(1/LC50)” value worked out at 3.507; the LC50 was 61.3 µg/mL and 311 µM. For the same compound, the MNTC at 24 h in data set [2] was determined as 25.4 µM. The compound also came in with a logP in data set [3] of 2.18.
On to `CC(C)CNC(=O)/C=C/C=C/CCCC/C=C/c1ccc2c(c1)OCO2` [RETROFRACTAMIDE B], for which, in the data set on Aedes aegypti [5], the LC50 was 0.1 µg/mL (≈ 0.281 µM).
Regarding `NC(=O)N/N=C/c1ccc(F)cc1`, the LC50 in the data set with Aedes aegypti [1] was > 200 µg/mL and > 1.1 mM. In data set [2], the MNTC at 24 h was > 55.1 µM.
Consider `NC(=S)N/N=C/COc1ccccc1`, for which, in the data set on Aedes aegypti [1], the “log(1/LC50)” value worked out at 3.268; the LC50 was 113 µg/mL and 538 µM. In addition, in data set [2], the MNTC at 24 h came to 119 µM. The compound further came in with a logP in data set [3] of 2.01.
`NC(=O)N/N=C/c1ccc(Cl)c(Cl)c1`: the LC50 with Aedes aegypti [1] is > 200 µg/mL and > 862 µM. Further, in data set [2], the MNTC at 24 h is > 431 µM.
